Test results from ChEMBL document CHEMBL4330069, “Boosting the efficacy of anti-MRSA β-lactam antibiotics via an easily accessible, non-cytotoxic and orally bioavailable FtsZ inhibitor” (Eur J Med Chem, 2019).
Values after ≈ are worked out from the molar mass of the structure shown. Values belong to the compound of their own block, whether it stands above or below them.

What was measured:
[1] = system: L929; assay: Cytotoxicity against mouse L929 cells by MTS assay; type: cell-based
How it was run: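 MTS assay on L929 mouse fibroblasts; IC50 reported as the average of three independent measurements.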

[2] = system: Staphylococcus aureus; assay: Antibacterial activity against Staphylococcus aureus ATCC 29213 by broth microdilution assay; type: functional
How it was run: (§1)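 Broth microdilution per CLSI guidelines; compounds dissolved in DMSO; single agents tested; growth inhibition read by eye; run in duplicate (table footnote states at least triplicates).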

[3] = Selective index, ratio of IC50 for mouse L929 cells to MIC for Staphylococcus aureus ATCC 29213
How it was run: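 Selectivity index calculated as L929 IC50 (μM) divided by S. aureus MIC (μM).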

[4] = system: Escherichia coli; assay: Antibacterial activity against Escherichia coli ATCC 25922 by broth microdilution assay; type: functional; how it was run: as §1
[5] = system: Staphylococcus aureus; assay: Antibacterial activity against multidrug-resistant Staphylococcus aureus isolate 3267 by broth microdilution assay; type: functional
How it was run: (§2)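 Broth microdilution MIC per CLSI guidelines against clinical MRSA isolates, for β-lactams and test compound alone and in combination. Compounds were dissolved in DMSO. Growth was read by eye, in duplicate. FIC index = FIC(compound) + FIC(drug); synergy defined as FIC index ≤0.5.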

[6] = system: Staphylococcus aureus; assay: Antibacterial activity against multidrug-resistant Staphylococcus aureus isolate 3589 by broth microdilution assay; type: functional; how it was run: as §2
[7] = system: Staphylococcus aureus; assay: Antibacterial activity against multidrug-resistant Staphylococcus aureus isolate 231 by broth microdilution assay; type: functional; how it was run: as §2
[8] = system: Staphylococcus aureus; assay: Antibacterial activity against multidrug-resistant Staphylococcus aureus isolate 358 by broth microdilution assay; type: functional; how it was run: as §2
[9] = system: Staphylococcus aureus; assay: Antibacterial activity against multidrug-resistant Staphylococcus aureus isolate 3580 by broth microdilution assay; type: functional; how it was run: as §2
[10] = system: Staphylococcus aureus; assay: Antibacterial activity against multidrug-resistant Staphylococcus aureus isolate 2973 by broth microdilution assay; type: functional; how it was run: as §2
[11] = system: Staphylococcus aureus; assay: Antibacterial activity against multidrug-resistant Staphylococcus aureus isolate 256 by broth microdilution assay; type: functional; how it was run: as §2
[12] = system: Staphylococcus aureus; assay: Antibacterial activity against multidrug-resistant Staphylococcus aureus isolate 1344 by broth microdilution assay; type: functional; how it was run: as §2
[13] = system: Staphylococcus aureus; assay: Antibacterial activity against multidrug-resistant Staphylococcus aureus isolate 254 by broth microdilution assay; type: functional; how it was run: as §2
[14] = system: Staphylococcus aureus; assay: Antibacterial activity against multidrug-resistant Staphylococcus aureus isolate 417 by broth microdilution assay; type: functional; how it was run: as §2
[15] = system: Staphylococcus aureus; assay: Antibacterial activity against multidrug-resistant Staphylococcus aureus isolate 2919 by broth microdilution assay; type: functional; how it was run: as §2
[16] = system: Staphylococcus aureus; assay: Antibacterial activity against multidrug-resistant Staphylococcus aureus isolate 1136 by broth microdilution assay; type: functional; how it was run: as §2
[17] = system: Staphylococcus aureus; assay: Antibacterial activity against multidrug-resistant Staphylococcus aureus isolate 2224 by broth microdilution assay; type: functional; how it was run: as §2
[18] = system: Staphylococcus aureus; assay: Antibacterial activity against multidrug-resistant Staphylococcus aureus isolate 2490 by broth microdilution assay; type: functional; how it was run: as §2
[19] = system: Staphylococcus aureus; assay: Antibacterial activity against multidrug-resistant Staphylococcus aureus isolate 2901 by broth microdilution assay; type: functional; how it was run: as §2
[20] = system: Staphylococcus aureus; assay: Antibacterial activity against multidrug-resistant Staphylococcus aureus isolate 1749 by broth microdilution assay; type: functional; how it was run: as §2
[21] = system: Staphylococcus aureus; assay: Antibacterial activity against multidrug-resistant Staphylococcus aureus isolate 1717 by broth microdilution assay; type: functional; how it was run: as §2
[22] = system: Staphylococcus aureus; assay: Antibacterial activity against multidrug-resistant Staphylococcus aureus isolate 200 by broth microdilution assay; type: functional; how it was run: as §2
[23] = system: Staphylococcus aureus; assay: Antibacterial activity against multidrug-resistant Staphylococcus aureus isolate 2516 by broth microdilution assay; type: functional; how it was run: as §2
[24] = system: Staphylococcus aureus; assay: Antibacterial activity against multidrug-resistant Staphylococcus aureus isolate 774 by broth microdilution assay; type: functional; how it was run: as §2
[25] = system: Staphylococcus aureus; assay: Antibacterial activity against multidrug-resistant Staphylococcus aureus isolate 1449 by broth microdilution assay; type: functional; how it was run: as §2
[26] = system: Staphylococcus aureus; assay: Antibacterial activity against multidrug-resistant Staphylococcus aureus isolate 3332 by broth microdilution assay; type: functional; how it was run: as §2
[27] = system: Staphylococcus aureus; assay: Antibacterial activity against multidrug-resistant Staphylococcus aureus isolate 1402 by broth microdilution assay; type: functional; how it was run: as §2
[28] = system: Staphylococcus aureus; assay: Antibacterial activity against multidrug-resistant Staphylococcus aureus isolate 2728 by broth microdilution assay; type: functional; how it was run: as §2
[29] = system: Staphylococcus aureus; assay: Antibacterial activity against multidrug-resistant Staphylococcus aureus isolate 2895 by broth microdilution assay; type: functional; how it was run: as §2
[30] = system: Staphylococcus aureus; assay: Antibacterial activity against multidrug-resistant Staphylococcus aureus isolate 3411 by broth microdilution assay; type: functional; how it was run: as §2
[31] = system: Staphylococcus aureus; assay: Antibacterial activity against multidrug-resistant Staphylococcus aureus isolate 757 by broth microdilution assay; type: functional; how it was run: as §2
[32] = system: Staphylococcus aureus; assay: Antibacterial activity against multidrug-resistant Staphylococcus aureus isolate 85 by broth microdilution assay; type: functional; how it was run: as §2

MIC [2]: 13 µM (≈ 3.88 µg/mL) | MIC [4]: > 64 µg/mL
Compound: CCCCCCCCN(C)c1ccc(F)c(C(N)=O)c1F
IC50 [1]: 92 µM | Selectivity Index [3]: 7

MIC [2]: 50 µM (≈ 15.6 µg/mL) | MIC [4]: > 64 µg/mL
Compound: CCCCCCCCCN(C)c1ccc(F)c(C(=N)N)c1F
IC50 [1]: > 100 µM | Selectivity Index [3]: >2

Compound: Cc1onc(-c2ccccc2Cl)c1C(=O)N[C@@H]1C(=O)N2[C@@H]1SC(C)(C)[C@@H]2C(=O)O [CLOXACILLIN]
MIC [5]: 4 µg/mL (≈ 9.18 µM) | MIC [6]: 32 µg/mL (≈ 73.4 µM) | MIC [7]: 64 µg/mL (≈ 147 µM) | MIC [8]: 1 µg/mL (≈ 2.29 µM) | MIC [9]: 2 µg/mL (≈ 4.59 µM) | MIC [10]: 16 µg/mL (≈ 36.7 µM) | MIC [11]: 8 µg/mL (≈ 18.4 µM) | MIC [12]: 16 µg/mL (≈ 36.7 µM) | MIC [13]: 32 µg/mL (≈ 73.4 µM) | MIC [14]: 64 µg/mL (≈ 147 µM) | MIC [15]: 4 µg/mL (≈ 9.18 µM) | MIC [16]: 8 µg/mL (≈ 18.4 µM) | MIC [17]: 8 µg/mL (≈ 18.4 µM) | MIC [18]: 2 µg/mL (≈ 4.59 µM) | MIC [19]: 2 µg/mL (≈ 4.59 µM) | MIC [20]: 0.5 µg/mL (≈ 1.15 µM) | MIC [21]: 0.5 µg/mL (≈ 1.15 µM) | MIC [22]: 1 µg/mL (≈ 2.29 µM) | MIC [23]: 16 µg/mL (≈ 36.7 µM) | MIC [24]: 2 µg/mL (≈ 4.59 µM) | MIC [25]: 1 µg/mL (≈ 2.29 µM) | MIC [26]: 8 µg/mL (≈ 18.4 µM) | MIC [27]: 2 µg/mL (≈ 4.59 µM) | MIC [28]: 1 µg/mL (≈ 2.29 µM) | MIC [29]: 8 µg/mL (≈ 18.4 µM) | MIC [30]: 32 µg/mL (≈ 73.4 µM) | MIC [31]: 8 µg/mL (≈ 18.4 µM) | MIC [32]: 0.5 µg/mL (≈ 1.15 µM)

MIC [2]: 25 µM (≈ 7.41 µg/mL) | MIC [4]: > 64 µg/mL
Compound: CCCCCC/C=C\CNc1ccc(F)c(C(N)=O)c1F
IC50 [1]: 99 µM | Selectivity Index [3]: 4

MIC [2]: 13 µM (≈ 5.48 µg/mL) | MIC [4]: > 64 µg/mL
Compound: NC(=O)c1c(F)ccc(N(Cc2ccc(Cl)cc2)Cc2ccc(Cl)cc2)c1F
IC50 [1]: > 100 µM | Selectivity Index [3]: >8

Compound: COc1cccc(OC)c1C(=O)N[C@@H]1C(=O)N2[C@@H]1SC(C)(C)[C@@H]2C(=O)O [METHICILLIN]
MIC [5]: 64 µg/mL (≈ 168 µM) | MIC [6]: 256 µg/mL (≈ 673 µM) | MIC [7]: 1020 µg/mL (≈ 2690 µM) | MIC [8]: 16 µg/mL (≈ 42.1 µM) | MIC [9]: 16 µg/mL (≈ 42.1 µM) | MIC [10]: 16 µg/mL (≈ 42.1 µM) | MIC [11]: 128 µg/mL (≈ 336 µM) | MIC [12]: 256 µg/mL (≈ 673 µM) | MIC [13]: 1020 µg/mL (≈ 2690 µM) | MIC [14]: 1020 µg/mL (≈ 2690 µM) | MIC [15]: 32 µg/mL (≈ 84.1 µM) | MIC [16]: 64 µg/mL (≈ 168 µM) | MIC [17]: 16 µg/mL (≈ 42.1 µM) | MIC [18]: 1020 µg/mL (≈ 2690 µM) | MIC [19]: 256 µg/mL (≈ 673 µM) | MIC [20]: 32 µg/mL (≈ 84.1 µM) | MIC [21]: 16 µg/mL (≈ 42.1 µM) | MIC [22]: 16 µg/mL (≈ 42.1 µM) | MIC [23]: 64 µg/mL (≈ 168 µM) | MIC [24]: 16 µg/mL (≈ 42.1 µM) | MIC [25]: 8 µg/mL (≈ 21 µM) | MIC [26]: 128 µg/mL (≈ 336 µM) | MIC [27]: 32 µg/mL (≈ 84.1 µM) | MIC [28]: 32 µg/mL (≈ 84.1 µM) | MIC [29]: 64 µg/mL (≈ 168 µM) | MIC [30]: 128 µg/mL (≈ 336 µM) | MIC [31]: 64 µg/mL (≈ 168 µM) | MIC [32]: 8 µg/mL (≈ 21 µM)

MIC [2]: 13 µM (≈ 4.26 µg/mL) | MIC [4]: > 64 µg/mL
Compound: CCCCCCCCCN(C)c1ccc(F)c(/C(N)=N/O)c1F
IC50 [1]: > 100 µM | Selectivity Index [3]: >8

MIC [2]: 50 µM (≈ 15.7 µg/mL) | MIC [4]: > 64 µg/mL
Compound: CCCCCCCCCNc1ccc(F)c(/C(N)=N/O)c1F
IC50 [1]: > 100 µM | Selectivity Index [3]: >2

MIC [2]: 50 µM (≈ 16.2 µg/mL) | MIC [4]: > 64 µg/mL
Compound: CCCCCCCCCNc1ccc(F)c(-c2nnn[nH]2)c1F
IC50 [1]: > 100 µM | Selectivity Index [3]: >2
